In PubChem BioAssay AID651654 (Broad Institute, 2012):
“And” between values parts separate entries of the source, which are not always exact repeats. Equal values may be shown once. Out of some 360,000 compounds screened, about 740 (0.21%) were called active.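 Rule for the calls: active = mean lysis activity across replicates of at least 80%, whatever share of replicates individually reach that level; inactive = mean lysis activity below 80%.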 Only a selection was taken, and actives are over-represented in it overall. A structure can be active in one record and inactive in another.

assay: fungicidal lysis via adenylate kinase leakage – AK release luminescence, single concentration, primary screen (AID 651654); conditions: C. neoformans lysis, 4 h, at 15 µM, stronger effect = higher value, normalised: neutral wells 0, clomiphene wells 100
In short: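 read-out = cell lysis signal | test system = log-phase Cryptococcus neoformans yeast cells | input = cells at 5 × 10^6 per mL | medium = fresh YPD growth medium | signal = luminescent adenylate kinase detection reagent | timing = 4 h at 37 °C static, read 1 h later | dosing = single dose | controls = Clomiphene as positive lysis control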

SMILES	lysis activity
Cc1cc(C(=O)Nc2ccc3c(c2)C(=O)N(C)[C@@H]2CC[C@H](CC(=O)NC4CCCC4)O[C@@H]2CO3)no1	3.44% (inactive)
Cc1noc(C)c1S(=O)(=O)Nc1ccc2c(c1)C(=O)N([C@H](C)CO)C[C@@H](C)[C@@H](CN(C)Cc1ccccc1)OCCCC[C@@H](C)O2	0.357% (inactive)
C[C@H]1CN([C@@H](C)CO)S(=O)(=O)c2ccc(C3=CCCC3)cc2O[C@H]1CN(C)Cc1cccc(C(=O)O)c1	0.868% (inactive)
CO[C@@H]1CN(C)C(=O)c2ccc(NC(=O)C3CCC3)cc2OC[C@H](C)NC[C@H]1C	1.85% (inactive)
COc1cccc(S(=O)(=O)N2C[C@@H](O)COC[C@H]3O[C@@H](CC(=O)N4CCOCC4)CC[C@@H]32)c1	2.85% (inactive)
C[C@@H]1CN([C@@H](C)CO)S(=O)(=O)c2ccc(C#Cc3ccc(F)cc3)cc2O[C@@H]1CN(C)CC1CC1	0.211% (inactive)
C[C@H]1CN([C@@H](C)CO)C(=O)Cc2cc(NC(=O)Nc3cccc4ccccc34)ccc2O[C@@H]1CN(C)C	5.63% (inactive)
C[C@@H]1CCCCO[C@H](CN(C)C)[C@H](C)CN([C@@H](C)CO)C(=O)c2cc(NS(=O)(=O)c3cn(C)cn3)ccc2O1	-0.536% (inactive)
CCNC(=O)C[C@@H]1CC[C@H]2[C@@H](COc3ccc(NC(=O)c4ccccc4Cl)cc3C(=O)N2C)O1	13.7% (inactive)
O=C(C[C@H]1CC[C@H]2[C@@H](COC[C@H](O)CN2C(=O)Nc2ccc(Cl)cc2)O1)NCC1CC1	-8.94% (inactive)
COc1ccc(S(=O)(=O)N(C)C[C@@H]2Oc3ccc(NC(=O)Nc4c(C)noc4C)cc3C(=O)N([C@H](C)CO)C[C@@H]2C)cc1	-0.689% (inactive) and -2.77% (inactive)
CCCC#Cc1cnc2c(c1)C(=O)N([C@H](C)CO)C[C@H](C)[C@H](CN(C)C(=O)c1cnccn1)O2	-1.04% (inactive)
COc1cccc(NC(=O)N2CC[C@@H]3[C@@H](CO)N(C)c4ccc(-c5cccc(F)c5)cc4[C@@H]32)c1	-11.2% (inactive)
C[C@H](CO)N1C[C@H](C)[C@@H](CN(C)C(=O)c2ccncc2)Oc2ncc(-c3ccncc3)cc2C1=O	-2.74% (inactive)
CCC(=O)N1[C@@H]2CN(C(=O)Nc3ccc(Cl)cc3)c3ccccc3[C@@H]2[C@@H]1CO	-1.93% (inactive)
N#C[C@@H]1[C@@H](c2ccc(-c3ccccc3)cc2)[C@@H](CO)N1C(=O)Cc1ccccc1	0.072% (inactive)
N#C[C@@H]1[C@@H](c2ccccc2)[C@@H](CO)N1C(=O)Cc1ccccc1	116% (active)
Cc1noc(C)c1NC(=O)Nc1ccc2c(c1)C(=O)N([C@@H](C)CO)C[C@H](C)[C@H](CN(C)S(=O)(=O)c1ccc(Cl)cc1)O2	96.2% (active)
C[C@@H](NC(=O)C[C@H]1C=C[C@@H](NC(=O)CN2CCOCC2)[C@@H](CO)O1)c1ccccc1	18.8% (inactive)
OC[C@@H]1[C@@H](c2ccc(C#CC3(O)CCCC3)cc2)[C@@H]2CN(Cc3cncnc3)CCCCN12	-3.24% (inactive)
COc1cccc(C(=O)Nc2ccc3c(c2)C(=O)N(C)C[C@@H](OC)[C@@H](C)CN(C)[C@@H](C)CO3)c1	-1.94% (inactive)

SMILES	lysis activity
C[C@@H]1CN([C@@H](C)CO)C(=O)c2cc(NC(=O)Nc3ccc(F)cc3)ccc2O[C@H]1CN(C)CC1CCCCC1	-0.073% (inactive)
Cc1ccc(S(=O)(=O)N[C@H]2CC[C@@H](CC(=O)NCCCN(C)C)O[C@H]2CO)cc1	-1.04% (inactive)
Cc1ccc(S(=O)(=O)N(C)C[C@@H]2Oc3ccc(NS(=O)(=O)c4c(C)noc4C)cc3CC(=O)N([C@H](C)CO)C[C@H]2C)cc1	1.73% (inactive)
C[C@@H](NC(=O)C[C@H]1CC[C@@H](NC(=O)Cc2ccccn2)[C@@H](CO)O1)c1ccccc1	105% (active)
CO[C@H]1CN(C)C(=O)c2cc(NC(=O)Nc3cccc(F)c3)ccc2OC[C@@H](C)N(C)C[C@@H]1C	7.44% (inactive)
Cc1noc(C)c1S(=O)(=O)Nc1ccc2c(c1)C(=O)N([C@@H](C)CO)C[C@@H](C)[C@@H](CN(C)Cc1ccccc1)OCCCC[C@H](C)O2	96.8% (active)
C[C@@H]1CN([C@H](C)CO)C(=O)c2cc(C#CC3CC3)cnc2O[C@@H]1CN(C)Cc1cccc(C(=O)O)c1	-8.03% (inactive)
CN1c2ccc(-c3ccccc3)cc2[C@H]2[C@H](CCN2C(=O)c2ccc3c(c2)OCO3)[C@H]1CO	-10.3% (inactive)
CCCNC(=O)[C@@H]1[C@@H](CO)[C@@H]2Cn3c(cccc3=O)[C@H]1N2C(=O)C1CC1	1.83% (inactive)
CCCN(C)C[C@H]1OCCCC[C@H](C)Oc2ccc(NS(=O)(=O)c3ccc(C)cc3)cc2C(=O)N([C@@H](C)CO)C[C@H]1C	-0.143% (inactive)
C[C@@H]1CN([C@@H](C)CO)C(=O)c2cccc(NC(=O)C3CC3)c2O[C@@H]1CN(C)C	80.7% (active)
CO[C@H]1CN(C)C(=O)c2cc(NC(=O)Nc3cccc(F)c3)ccc2OC[C@@H](C)N(C)C[C@H]1C	18.3% (inactive)
C[C@@H]1CN([C@@H](C)CO)S(=O)(=O)c2ccc(C#Cc3ccc(F)cc3)cc2O[C@H]1CN(C)C(=O)NC1CCCC1	81.9% (active)
C[C@H]1CCCCO[C@H](CN(C)S(=O)(=O)c2cn(C)cn2)[C@@H](C)CN([C@@H](C)CO)C(=O)c2cc(NC(=O)C3CCCCC3)ccc2O1	-1.38% (inactive)
CCCC(=O)Nc1ccc2c(c1)C(=O)N(C)[C@@H]1CC[C@H](CC(=O)Nc3cn(C)nc3C)O[C@H]1CO2	6.15% (inactive)
C[C@@H]1CCCCO[C@H](CN(C)C(=O)NC2CCCCC2)[C@H](C)CN([C@H](C)CO)C(=O)c2cc(NC(=O)c3ccncc3)ccc2O1	-2.46% (inactive)
C[C@H]1CN([C@@H](C)CO)C(=O)c2cccc(NS(=O)(=O)c3cn(C)cn3)c2O[C@@H]1CN(C)CC1CCCCC1	82.6% (active)
C[C@H](CO)N1C[C@H](C)[C@H](CN(C)C)Oc2ncc(C#Cc3ccc(F)cc3)cc2C1=O	5.93% (inactive) and 8.34% (inactive)
CO[C@@H]1CN(C)C(=O)c2cc(NC(=O)Nc3cccc(F)c3)ccc2OC[C@H](C)N(C)C[C@@H]1C	98.7% (active)
C[C@H](CO)N1C[C@H](C)[C@@H](CN(C)CC2CCOCC2)Oc2ncc(C#Cc3ccc(F)cc3)cc2C1=O	1.59% (active)
Cc1ccc(S(=O)(=O)Nc2cccc3c2O[C@@H](CN(C)CC2CCCCC2)[C@H](C)CN([C@@H](C)CO)C3=O)cc1	-1.1% (inactive)

SMILES	lysis activity
C[C@@H]1CCCCO[C@H](CN(C)C(=O)Nc2ccc(C(F)(F)F)cc2)[C@@H](C)CN([C@@H](C)CO)C(=O)c2cc(NC(=O)Nc3cccc4ccccc34)ccc2O1	-0.038% (inactive)
C[C@@H]1CN([C@H](C)CO)C(=O)Cc2cc(NC(=O)Nc3cccc4ccccc34)ccc2O[C@@H]1CN(C)Cc1ccc(C(F)(F)F)cc1	0.378% (inactive)
CO[C@@H]1CN(C)C(=O)c2cc(NC(=O)C3CC3)ccc2OC[C@@H](C)N(C(=O)c2ccccc2F)C[C@@H]1C	44% (inactive)
C[C@@H]1CN([C@H](C)CO)S(=O)(=O)c2ccc(-c3cncnc3)cc2O[C@@H]1CN(C)Cc1ccccn1	-14.8% (inactive)
Cc1ccc(OCC(=O)NC(C)c2ccccc2)cc1C (configuration not stated)	204% (active)
C[C@@H](NC(=O)C[C@@H]1CC[C@H](NC(=O)Cc2ccccn2)[C@H](CO)O1)c1ccccc1	-0.901% (inactive)
CO[C@@H]1CN(C)C(=O)c2cc(NC(=O)Nc3ccc(F)cc3)ccc2OC[C@@H](C)NC[C@@H]1C	-3.48% (inactive)
Cc1ccc(OCCCC(=O)NC(C)c2ccccc2)c(C)c1 (configuration not stated)	3.6% (inactive)
COc1ccc(S(=O)(=O)N(C)C[C@@H]2Oc3ccc(NC(=O)CCC(F)(F)F)cc3C(=O)N([C@@H](C)CO)C[C@H]2C)cc1	2.26% (inactive)
CCC(=O)N1[C@@H]2c3ccc(-c4cccnc4)c(=O)n3C[C@H]1[C@H](CO)[C@H]2C(=O)N1CCc2ccccc2C1	-6.94% (inactive)
C[C@@H](NC(=O)C[C@@H]1C=C[C@@H](NC(=O)CN2CCOCC2)[C@H](CO)O1)c1ccccc1	13.5% (inactive)
COc1ccc(C#Cc2cnc3c(c2)C(=O)N([C@@H](C)CO)C[C@H](C)[C@@H](CN(C)CC2CCOCC2)O3)cc1	0.473% (inactive)
CCCNC(=O)N1[C@@H]2Cn3c(ccc(-c4ccc(OC)cc4)c3=O)[C@H]1[C@@H](C(=O)NC1CCC1)[C@@H]2CO	0.95% (inactive)
COc1cccc(S(=O)(=O)N(C)C[C@@H]2Oc3ncc(-c4cccc(C(=O)N(C)C)c4)cc3C(=O)N([C@H](C)CO)C[C@@H]2C)c1	2.06% (inactive)
C[C@H](CO)N1C[C@H](C)[C@@H](CN(C)C(=O)c2cccc(F)c2)Oc2cc(-c3cncnc3)ccc2S1(=O)=O	4.59% (inactive) and 104% (active) and -0.371% (inactive)
O=C(NCc1cccc(F)c1)[C@H]1[C@H](CO)[C@H]2Cn3c(cccc3=O)[C@@H]1N2	0.27% (inactive)
O=C(C[C@H]1CC[C@@H]2[C@H](COC[C@@H](O)CN2C(=O)Nc2ccc(Cl)cc2)O1)NC1Cc2ccccc2C1	-3.01% (inactive)
C/C=C/c1ccc([C@H]2[C@@H](CO)N(C(C)=O)[C@H]2CN(C)S(C)(=O)=O)cc1	-1.56% (inactive)
C[C@H]1CN([C@@H](C)CO)C(=O)c2ccccc2-c2ccccc2CO[C@H]1CN(C)S(=O)(=O)c1cccc(C#N)c1	82.9% (active)
